Results on one compound are retold here after ChEMBL document CHEMBL5608187, “Discovery of pyridoquinoxaline-based new P-gp inhibitors as coadjutant against Multi Drug Resistance in cancer” (Eur J Med Chem, 2024).

The source made the active and inactive calls. No cut-off for these calls is given here.

For data set [1], the system named is HT-29. Put plainly: Coadjutant activity against multidrug resistance in human HT-29 cells assessed as potentiation of cisplatin-induced cell growth inhibition at 4 uM incubated for 72 hrs in presence of 0.1 to 100 uM cisplatin by SiR-DNA/CellTox Green Dye based fluorescence analysis. It counts as functional. The gist of the method:
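Cisplatin co-treatment, 72 h imaging growth assay (SiR-DNA nuclei minus CellTox Green dead cells, 500 cells/well, phenol-red-free medium). Combinations: inhibitor fixed with cisplatin 0.1–100 µM, or cisplatin fixed at 0.25 µM with inhibitor 0.25–4 µM. Three technical replicates, mean ± SD; two-tailed t-test.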

For data set [2], the system named is MeWo. In words: Cytotoxicity against human MeWo cells assessed as inhibition of cell growth at 4 uM incubated for 72 hrs by SiR-DNA/CellTox Green Dye based fluorescence analysis. The format is toxicity. The gist of the method:
(§1)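 Single-agent control at 4 µM, no anticancer drug. 500 cells/well with SiR-DNA and CellTox Green; imaged at addition and 72 h. Live count = total nuclei minus dead cells, expressed as percent growth. Three technical replicates.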

Data set [3] has as its system HT-29. In words: Cytotoxicity against human HT-29 cells assessed as inhibition of cell growth at 4 uM incubated for 72 hrs by SiR-DNA/CellTox Green Dye based fluorescence analysis. The format is toxicity. Particulars: ht-29, 72 h. The method in brief:
as §1

On to `O=C(Nc1ccccc1)c1ccccc1OCc1nc2cc3cccnc3cc2nc1COc1ccccc1C(=O)Nc1ccccc1`, for which the result in data set [1] was inactive. Besides, the Activity entry in data set [2] and in data set [3] was “Non-Toxic” each time.
